Measured values collected from several papers.
Compare with care: the assays were run in different laboratories.
Target: Delta-type opioid receptor (OPRD1, Homo sapiens, UniProt P41143)

Structure (SMILES)	read-out	technique	notes	Ki
Cc1cc(O)cc(C)c1C[C@H](N)C(=O)N[C@H](C)C(=O)NCC(=O)N[C@@H](Cc1ccc(Cl)cc1)C(=O)N(C)CCC[C@@]1(c2ccc(F)cc2)OCc2cc(C#N)ccc21	cell-free assay			4 nM
C[N+]1(C)CCC(=C(c2ccccc2)c2ccccc2)CC1	cell-free assay			14000 nM
C[C@@H](NC(=O)C[C@@H](N)Cc1ccc(O)cc1)C(=O)NCC(=O)N[C@@H](Cc1ccccc1)C(=O)NNC(=O)[C@H](Cc1ccccc1)NC(=O)CNC(=O)[C@@H](C)NC(=O)C[C@@H](N)Cc1ccc(O)cc1	ligand displacement	radioligand		480 nM
Cc1cc(O)cc(C)c1C[C@H](N)C(=O)N1Cc2ccccc2C[C@H]1C(=O)NCC(=O)NC(c1ccccc1)c1ccccc1	ligand displacement	radioligand	cell membranes	0.94 nM
Cc1cc(/N=N/C(=O)NCC2(N(C)C)CCCCC2)ccc1F	cell-free assay			30000 nM
CCCCC/C=C\C/C=C\C/C=C\C/C=C\CCCC(=O)O	ligand displacement	radioligand	cell membranes	4800 nM
C[C@@H](NC(=O)[C@@H](N)Cc1ccc(O)cc1)C(=O)NCC(=O)N[C@@H](Cc1ccc(Cl)cc1)C(=O)N(C)CCC[C@@]1(c2ccc(F)cc2)OCc2cc(C#N)ccc21	cell-free assay			1.6 nM
CN(C)C1(CNC(=O)/N=N/c2ccc(F)cc2)CCCCC1	cell-free assay			12000 nM
Cc1cc(O)cc(C)c1C[C@H](N)C(=O)N1Cc2ccccc2C[C@H]1C(=O)NCC(=O)NCc1ccc(Cl)cc1	ligand displacement	radioligand	cell membranes	0.26 nM
CCCCCCCCC[C@@H]1CC(=O)NCC(=O)N[C@H](Cc2ccc(O)cc2)C(=O)NCC(=O)N[C@@H](Cc2ccccc2)C(=O)O1	ligand displacement	radioligand		21000 nM
CCCC[C@@H](NC(=O)[C@@H](N)Cc1ccc(O)cc1)C(=O)NCC(=O)N[C@@H](Cc1ccc(F)cc1)C(=O)N(C)CCC[C@@]1(c2ccc(F)cc2)OCc2cc(C#N)ccc21	cell-free assay			1.4 nM
Cc1cc(O)cc(C)c1C[C@H](N)C(=O)N1Cc2ccccc2C[C@H]1C(=O)NCC(=O)NCc1ccc([N+](=O)[O-])cc1	ligand displacement	radioligand	cell membranes	0.39 nM
Oc1ccc2c3c1O[C@H]1c4ncc(-c5ccccc5)cc4C[C@@]4(OCCCc5cccnc5)[C@@H](C2)N(CC2CC2)CC[C@]314	ligand displacement	radioligand	cell membranes	5.89 nM
